Test results taken from ChEMBL document CHEMBL4145697, “Replacement of a Naphthalene Scaffold in Kelch-like ECH-Associated Protein 1 (KEAP1)/Nuclear Factor (Erythroid-derived 2)-like 2 (NRF2) Inhibitors” (J Med Chem, 2018).
≈ marks a conversion by molar mass, not a printed value. Calls of active or inactive are those of the source. The calls are words filed in the database; no cut-off is given here.

How the values were obtained:
[1] = Kinetic solubility in pH 7.4 incubated for 1 hr by HPLC method; assay type: physicochemical; conditions: buffer, read-out: Kinetic_solubility
[2] = Stability in mouse liver microsomes assessed as compound remaining level at 200 uM incubated for 20 mins by LC-MS method; assay type: ADME, microsome; conditions: read-out: Stability
[3] = target: Keap1/Nrf2 (Homo sapiens, UniProt Q14145); assay: Inhibition of Keap1 Kelch domain (unknown origin) /Nrf2 (unknown origin) interaction using fluorescein-labeled 9-mer peptide containing NRF2 Neh2 domain ETGE motif by fluorescence anisotropy assay; assay type: protein assay
Sequence of Keap1/Nrf2 (Q16236 whole entry, the tested form may be a part): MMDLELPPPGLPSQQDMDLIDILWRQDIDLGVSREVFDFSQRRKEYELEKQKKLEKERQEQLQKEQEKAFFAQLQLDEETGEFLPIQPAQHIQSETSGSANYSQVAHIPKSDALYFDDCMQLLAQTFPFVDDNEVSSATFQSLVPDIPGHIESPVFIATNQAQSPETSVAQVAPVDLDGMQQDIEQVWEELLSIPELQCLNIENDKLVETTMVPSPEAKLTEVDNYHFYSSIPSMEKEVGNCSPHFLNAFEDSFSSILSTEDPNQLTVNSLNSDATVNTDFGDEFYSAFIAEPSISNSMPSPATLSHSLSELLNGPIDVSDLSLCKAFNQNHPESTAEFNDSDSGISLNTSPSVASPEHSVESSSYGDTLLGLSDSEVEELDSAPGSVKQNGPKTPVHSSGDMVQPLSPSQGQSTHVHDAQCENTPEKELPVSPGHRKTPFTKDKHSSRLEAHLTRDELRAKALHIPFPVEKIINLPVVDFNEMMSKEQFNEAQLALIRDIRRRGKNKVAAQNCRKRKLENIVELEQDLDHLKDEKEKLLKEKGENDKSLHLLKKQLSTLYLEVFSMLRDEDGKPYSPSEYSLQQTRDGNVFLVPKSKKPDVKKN
Sequence of Keap1/Nrf2 (Q14145 whole entry, the tested form may be a part): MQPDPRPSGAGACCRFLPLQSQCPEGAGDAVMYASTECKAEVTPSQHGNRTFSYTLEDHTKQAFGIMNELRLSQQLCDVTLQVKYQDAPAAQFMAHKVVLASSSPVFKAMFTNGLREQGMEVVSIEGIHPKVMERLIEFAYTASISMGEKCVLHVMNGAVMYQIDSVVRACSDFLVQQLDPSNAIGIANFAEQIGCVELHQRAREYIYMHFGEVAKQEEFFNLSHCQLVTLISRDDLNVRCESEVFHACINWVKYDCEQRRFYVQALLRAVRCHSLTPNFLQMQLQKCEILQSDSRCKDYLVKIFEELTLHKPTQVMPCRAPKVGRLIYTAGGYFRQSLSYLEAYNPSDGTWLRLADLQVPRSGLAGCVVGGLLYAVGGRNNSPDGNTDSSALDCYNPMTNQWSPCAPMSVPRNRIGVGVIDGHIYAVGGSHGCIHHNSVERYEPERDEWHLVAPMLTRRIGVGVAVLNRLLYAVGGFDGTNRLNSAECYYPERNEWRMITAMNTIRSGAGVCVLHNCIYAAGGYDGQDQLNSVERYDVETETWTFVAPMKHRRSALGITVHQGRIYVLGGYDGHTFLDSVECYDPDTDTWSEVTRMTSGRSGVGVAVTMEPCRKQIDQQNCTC

[4] = test system: Escherichia coli; assay: Cytotoxicity in Escherichia coli WP2 uvrA (pKM101) at 1.5 to 1000 ug/well; assay type: organism-based; conditions: in vivo
Method in brief: (§1)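 Mini-Ames plate incorporation; compounds dissolved in DMSO, tested at 1.5–1000 µg/well with and without Aroclor 1254-induced rat liver S9, alongside solvent and positive controls. Cells in top agar over minimal glucose agar; triplicate wells (vehicle sextuplicate), 37 ± 2 °C for 48–72 h. Cytotoxicity scored as fewer revertants per well and/or thinning or loss of background lawn relative to negative control.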

[5] = Lipophilicity, log D of the compound; assay type: physicochemical; conditions: octanol/water
[6] = Stability in mouse liver microsomes assessed as compound remaining level at 1 uM incubated for 20 mins by LC-MS method
[7] = test system: Salmonella typhimurium; assay: Cytotoxicity in Salmonella typhimurium TA1535 at 1.5 to 1000 ug/well; assay type: organism-based; conditions: salmonella enterica subsp. enterica serovar typhimurium; method in brief: as §1
[8] = test system: Salmonella typhimurium; assay: Cytotoxicity in Salmonella typhimurium TA100 at 1.5 to 1000 ug/well; assay type: organism-based; conditions: salmonella enterica subsp. enterica serovar typhimurium; method in brief: as §1
[9] = test system: Salmonella typhimurium; assay: Mutagenicity in Salmonella typhimurium TA100 assessed as increase in number of revertant colonies at 1.5 to 1000 ug/well in presence of rat liver S9 fractions incubated for 48 to 72 hrs; assay type: toxicity, organism-based; conditions: salmonella enterica subsp. enterica serovar typhimurium
Method in brief: (§2)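 Reverse mutation at histidine locus in top agar (0.6% agar, 0.5% NaCl, histidine/biotin) with Aroclor 1254-induced rat liver S9 mix; DMSO vehicle, doses 1.5–1000 µg/well. Plated in triplicate wells (vehicle sextuplicate) on minimal glucose agar, 37 ± 2 °C for 48–72 h. Revertant colonies counted manually; fold-change over DMSO, p-values by two-tailed t-test.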

[10] = Stability in human liver microsomes assessed as compound remaining level at 1 uM incubated for 20 mins by LC-MS method
[11] = test system: Salmonella typhimurium; assay: Cytotoxicity in Salmonella typhimurium TA98 at 1.5 to 1000 ug/well; assay type: organism-based; conditions: salmonella enterica subsp. enterica serovar typhimurium; method in brief: as §1
[12] = test system: Salmonella typhimurium; assay: Mutagenicity in Salmonella typhimurium TA98 assessed as increase in number of revertant colonies at 1.5 to 1000 ug/well in presence of rat liver S9 fractions incubated for 48 to 72 hrs; assay type: toxicity, organism-based; conditions: salmonella enterica subsp. enterica serovar typhimurium; method in brief: as §2
[13] = test system: Salmonella typhimurium; assay: Cytotoxicity in Salmonella typhimurium TA1537 at 1.5 to 1000 ug/well; assay type: organism-based; conditions: salmonella enterica subsp. enterica serovar typhimurium; method in brief: as §1
[14] = test system: HaCaT; assay: Effect on SOD2 gene expression in human HaCaT cells at 10 uM incubated for 24 hrs by qPCR method; assay type: ADME, cell-based
[15] = test system: HaCaT; assay: Effect on SOD2 gene expression in human HaCaT cells at 10 uM incubated for 6 hrs by qPCR method; assay type: ADME, cell-based
[16] = target: T1, Keap1/Nrf2 (Homo sapiens) (UniProt Q16236+Q14145); assay: Inhibition of Keap1/Nrf2 interaction in human HaCaT cells assessed as increase in GCLC gene expression at 10 uM incubated for 6 hrs by qPCR method; assay type: cell-based
T1 sequence (Q14145 whole entry, looked up): as the sequence (Q14145 whole entry, the tested form may be a part) above
T1 sequence (Q16236 whole entry, looked up): as the sequence (Q16236 whole entry, the tested form may be a part) above

[17] = target: T1, Keap1/Nrf2 (Homo sapiens); assay: Inhibition of Keap1/Nrf2 interaction in human HaCaT cells assessed as increase in NQO1 protein expression at 10 uM incubated for 6 hrs by Western blot method; assay type: cell-based
Method in brief: (§3)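 HaCaT cells in DMEM, 10% FBS, 1% antibiotics, treated at 70–80% confluence with 10 μM compound or DMSO for 6 or 24 h in complete medium. Lysates (~40 μg protein) resolved by 10% SDS-PAGE, immunoblotted for NQO1; bands quantified against GAPDH, vehicle set to one arbitrary unit.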

[18] = target: T1, Keap1/Nrf2 (Homo sapiens); assay: Inhibition of Keap1/Nrf2 interaction in human HaCaT cells assessed as increase in GCLC gene expression at 10 uM incubated for 24 hrs by qPCR method; assay type: cell-based
[19] = target: T1, Keap1/Nrf2 (Homo sapiens); assay: Inhibition of Keap1/Nrf2 interaction in human HaCaT cells assessed as increase in NQO1 protein expression at 10 uM incubated for 24 hrs by Western blot method; assay type: cell-based; method in brief: as §3
[20] = target: T1, Keap1/Nrf2 (Homo sapiens); assay: Inhibition of Keap1/Nrf2 interaction in human HaCaT cells assessed as increase in NRF2 nuclear accumulation at 10 uM incubated for 6 hrs by immunoblot assay; assay type: cell-based
[21] = target: T1, Keap1/Nrf2 (Homo sapiens); assay: Inhibition of Keap1/Nrf2 interaction in human HaCaT cells assessed as increase in NQO1 gene expression at 10 uM incubated for 24 hrs by qPCR method; assay type: cell-based
[22] = target: T1, Keap1/Nrf2 (Homo sapiens); assay: Inhibition of Keap1/Nrf2 interaction in human HaCaT cells assessed as increase in NRF2 nuclear accumulation at 10 uM incubated for 24 hrs by immunoblot assay; assay type: cell-based
[23] = target: T1, Keap1/Nrf2 (Homo sapiens); assay: Inhibition of Keap1/Nrf2 interaction in human HaCaT cells assessed as increase in GCLM gene expression at 10 uM incubated for 6 hrs by qPCR method; assay type: cell-based
[24] = target: T1, Keap1/Nrf2 (Homo sapiens); assay: Inhibition of Keap1/Nrf2 interaction in human HaCaT cells assessed as increase in NQO1 gene expression at 10 uM incubated for 6 hrs by qPCR method; assay type: cell-based
[25] = target: T1, Keap1/Nrf2 (Homo sapiens); assay: Inhibition of Keap1/Nrf2 interaction in human HaCaT cells assessed as increase in HMOX1 gene expression at 10 uM incubated for 6 hrs by qPCR method; assay type: cell-based
[26] = target: T1, Keap1/Nrf2 (Homo sapiens); assay: Inhibition of Keap1/Nrf2 interaction in human HaCaT cells assessed as increase in HMOX1 gene expression at 10 uM incubated for 24 hrs by qPCR method; assay type: cell-based
[27] = target: T1, Keap1/Nrf2 (Homo sapiens); assay: Inhibition of Keap1/Nrf2 interaction in human HaCaT cells assessed as increase in GCLM gene expression at 10 uM incubated for 24 hrs by qPCR method; assay type: cell-based
[28] = target: Kelch-like ECH-associated protein 1 (Homo sapiens, UniProt Q14145); assay: Binding affinity to Keap1 Kelch domain (unknown origin) by surface plasmon resonance assay
Sequence of Kelch-like ECH-associated protein 1 (Q14145 whole entry, the tested form may be a part): as the sequence (Q14145 whole entry, the tested form may be a part) above

COc1ccc(S(=O)(=O)N(CC(N)=O)c2ccc(N(CC(N)=O)S(=O)(=O)c3ccc(OC)cc3)c3ccccc23)cc1
solubility kinetic at 1 h [1]: 22 µM (≈ 13.5 µg/mL) | remaining at 20 min, 200 µM [2]: 0%

COc1ccc(S(=O)(=O)Nc2ccc(NS(=O)(=O)c3ccc(OC)cc3)c3[nH]ccc23)cc1
IC50 [3]: > 25 µM

COc1ccc(S(=O)(=O)N(CC(=O)O)c2ccc(N(CC(=O)O)S(=O)(=O)c3ccc(OC)cc3)cc2)cc1
IC50 [3]: 0.98 µM

COc1ccc(S(=O)(=O)N(CC(=O)O)C(=O)c2ccccc2C(=O)N(CC(=O)O)S(=O)(=O)c2ccc(OC)cc2)cc1
IC50 [3]: > 25 µM

COc1ccc(S(=O)(=O)N(CC=CCN(CC(=O)O)S(=O)(=O)c2ccc(OC)cc2)CC(=O)O)cc1 (mixture of isomers)
IC50 [3]: > 25 µM

COc1ccc(S(=O)(=O)Nc2ccc(NS(=O)(=O)c3ccc(OC)cc3)c3ccccc23)cc1
solubility kinetic at 1 h [1]: 5.4 µM (≈ 2.69 µg/mL) | remaining at 20 min, 200 µM [2]: 15%

COc1ccc(S(=O)(=O)N(CC(=O)O)c2ccc(N(CC(=O)O)S(=O)(=O)c3ccc(OC)cc3)c3ccccc23)cc1
Activity [4]: Non-Toxic | logD [5]: -1.9 | Stability [6]: Stable | solubility kinetic at 1 h [1]: 440 µM (≈ 270 µg/mL) | Activity [7]: Non-Toxic | Activity [8]: Non-Toxic | Activity [9]: Dose-dependent effect | Stability [10]: Stable | Activity [11]: Non-Toxic | Activity [12]: Dose-dependent effect | Activity [13]: Non-Toxic

COc1ccc(S(=O)(=O)N(CC(=O)O)c2cnc(N(CC(=O)O)S(=O)(=O)c3ccc(OC)cc3)c3ccccc23)cc1
Activity [4]: Non-Toxic | Activity [14]: Non-Toxic | logD [5]: -1.7 | Activity [15]: Non-Toxic | Activity [7]: Non-Toxic | Activity [8]: Non-Toxic | Activity [11]: Non-Toxic | Activity [13]: Non-Toxic

COc1ccc(S(=O)(=O)Nc2ccc(NS(=O)(=O)c3ccc(OC)cc3)c3ncccc23)cc1
IC50 [3]: > 25 µM

COc1ccc(S(=O)(=O)N(CC(=O)O)c2ccc(N(CC(=O)O)S(=O)(=O)c3ccc(OC)cc3)c3[nH]ccc23)cc1
IC50 [3]: 1.3 µM

COc1ccc(S(=O)(=O)N(CC(=O)O)c2ccc(N(CC(=O)O)S(=O)(=O)c3ccc(OC)cc3)nc2)cc1
IC50 [3]: > 25 µM

COc1ccc(S(=O)(=O)N(CC(=O)O)c2ccc(N(CC(=O)O)S(=O)(=O)c3ccc(OC)cc3)c3ncccc23)cc1
Activity [14]: Non-Toxic | inhibition [16]: Active | inhibition [17]: Active | inhibition [18]: Active | inhibition [19]: Active | inhibition [20]: Active | inhibition [21]: Active | inhibition [22]: Active | Activity [15]: Non-Toxic | inhibition [23]: Active | inhibition [24]: Active | inhibition [25]: inactive | IC50 [3]: 0.101 µM | inhibition [26]: inactive | inhibition [27]: Active | Kd [28]: 0.103 µM

COc1ccc(S(=O)(=O)N(CC(=O)O)Cc2ccccc2CN(CC(=O)O)S(=O)(=O)c2ccc(OC)cc2)cc1
IC50 [3]: > 25 µM

COc1ccc(S(=O)(=O)Nc2nnc(NS(=O)(=O)c3ccc(OC)cc3)c3ccccc23)cc1
IC50 [3]: > 25 µM
